TRPC4 inh = inhibitors of mouse TRPC4 channel. Q9QUQ5. HEK293 TRPC4beta/mu-opioid, DAMGO-evoked Fluo4 calcium flux; active compounds read low. B-score at 10 µM. hit rate 0.39% among 300,000. AID 2247;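 active = B-score over 3 SD under the library average, no early fluorescence shift, positive overall ratio signal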
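Test system – stable TRPC4beta/mu-opioid receptor HEK293 cells · Probe or stimulus – DAMGO, a submaximal dose followed by a maximal one · Dosing – one concentration per compound · Signal – Fluo4 calcium fluorescence by kinetic imaging, 5 s 1 Hz baseline · Evaluation – per-well B score of integrated baseline-normalized Fluo4 ratio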
TRPC6 inh = blocks the mouse TRPC6 cation channel; Q61143; HEK293-TRPC6, membrane potential dye, ACh-evoked depolarization; active compounds read low; B-score at 10 µM; hit rate 1.1% among 310,000; AID 2553;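 active = B-score under library mean minus 3 SD, initial fluorescence not abnormally high, positive integrated signal ratio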;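 note: B-score derived from integrated fluorescence ratio over the kinetic read; more negative B-score means stronger inhibition of depolarization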
Target sequence (Q61143 whole entry, looked up): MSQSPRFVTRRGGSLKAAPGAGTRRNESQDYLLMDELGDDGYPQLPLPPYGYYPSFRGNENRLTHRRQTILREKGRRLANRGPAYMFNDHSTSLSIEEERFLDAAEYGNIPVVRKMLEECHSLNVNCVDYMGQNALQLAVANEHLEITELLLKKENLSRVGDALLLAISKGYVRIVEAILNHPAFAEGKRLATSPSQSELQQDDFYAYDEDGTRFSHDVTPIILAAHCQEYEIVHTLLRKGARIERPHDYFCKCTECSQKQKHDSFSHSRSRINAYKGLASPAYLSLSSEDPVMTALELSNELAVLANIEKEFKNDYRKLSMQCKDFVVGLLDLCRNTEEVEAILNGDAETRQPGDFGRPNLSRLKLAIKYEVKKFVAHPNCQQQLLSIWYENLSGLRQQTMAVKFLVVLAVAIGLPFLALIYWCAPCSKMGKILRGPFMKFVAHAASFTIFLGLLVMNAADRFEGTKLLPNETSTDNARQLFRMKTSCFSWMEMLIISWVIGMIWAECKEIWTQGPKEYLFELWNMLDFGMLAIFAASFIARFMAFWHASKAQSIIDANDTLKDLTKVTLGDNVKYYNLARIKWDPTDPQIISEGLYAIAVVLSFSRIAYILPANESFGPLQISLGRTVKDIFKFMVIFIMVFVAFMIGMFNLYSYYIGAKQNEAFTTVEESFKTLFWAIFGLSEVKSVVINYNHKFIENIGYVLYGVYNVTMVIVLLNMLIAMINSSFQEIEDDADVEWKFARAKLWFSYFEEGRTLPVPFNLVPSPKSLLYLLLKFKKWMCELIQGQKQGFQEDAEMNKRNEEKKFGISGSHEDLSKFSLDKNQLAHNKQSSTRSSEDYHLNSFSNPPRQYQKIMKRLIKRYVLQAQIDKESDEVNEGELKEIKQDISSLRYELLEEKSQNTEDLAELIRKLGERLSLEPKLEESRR
TRPC4 potent = allosteric potentiators of mouse TRPC4 channel. AID 2227. hit rate 0.42% among 310,000. HEK293 TRPC4beta/mu-opioid, DAMGO EC20, Fluo-4 Ca2+ flux; active compounds read high. B-score at 10 µM. Q9QUQ5;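 active = B-score of calcium response area above 5 SD of library B-scores, with initial fluorescence ratio within 5 SD of library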;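 note: B-score of integrated fluorescence ratio over time as area under calcium response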
TRPC6 activator = mouse TRPC6 channel activation | Q61143 | HEK293-TRPC6 membrane potential dye fluorescence; active compounds read high | B-score at 10 µM | hit rate 0.13% among 310,000 | AID 2550;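 active = B-score of the integrated fluorescence ratio above library mean plus 3 SD, and starting fluorescence ratio within library mean plus 5 SD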;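 note: higher score means more depolarization so channel activation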
TRPC4 act = opens the mouse TRPC4 cation channel | Q9QUQ5 | HEK293 TRPC4beta/mu-opioid, Fluo4 calcium fluorescence; active compounds read high | B-score at 10 µM | hit rate 0.49% among 310,000 | AID 2237;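 active = B-score above 5 SD of library B-scores, and initial fluorescence ratio not above library mean plus 5 SD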;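 note: positive B-score marks a calcium rise read as TRPC4 activation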
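Material: TRPC4beta and mu-opioid receptor HEK293 stable cells | Incubation: 45 min room-temperature Fluo4 loading, 110 s read | Detection: Kinetic Fluo4 calcium fluorescence | Measure: Integrated baseline-normalised fluorescence ratio, converted to per-well B score | Benchmarks: Low control buffer alone, high control maximal DAMGO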
TRPC4 sel inh 2 = second selectivity test of TRPC6 inhibitors: effect on mouse TRPC4. HEK293 TRPC4/MOR, membrane potential dye fluorescence; channel activated by saturating DAMGO dose. hit rate 42% among 920. inhibition, % at 10 µM. shares compounds with TRPC6 inh. AID 2776;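 active = compounds whose fluorescence signal differed from control wells by over 3 SD, either direction, in both duplicate plates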
TRPC4 spec = selectivity of TRPC6 inhibitors: effect on mouse TRPC4; shares compounds with TRPC6 inh; hit rate 61% among 920; activity change, negative = inhibition, % at 10 µM; HEK293 TRPC4/mu-opioid, membrane potential fluorescence;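 active = rise or fall in signal beyond 3 SD of buffer-only wells in both replicate plates, either sign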;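 note: integrated kinetic ratio of fluorescence range over baseline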
HEK293 MPD ctr 2-1 = second check of TRPC6 inhibitor effects in parental HEK293 cells; shares compounds with TRPC6 inh; signal change vs control, % at 10 µM; hit rate 31% among 920; parental HEK293 membrane potential dye fluorescence; maximal acetylcholine challenge after compound addition; AID 2779;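 active = membrane potential signal moving either way by over 3 SD of the maximum-effect control, in both duplicate plates, meaning non-specific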
HEK293 MPD ctr-1 = counter-screen for TRPC6 inhibitors: effect in parental HEK293 cells. shares compounds with TRPC6 inh. parental HEK293 membrane potential dye fluorescence. membrane potential signal change, % at 10 µM. hit rate 60% among 920. AID 2780;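 active = membrane potential signal shifting up or down by more than 3 SD of buffer-only wells, on both duplicate plates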
HEK293 MPD ctr-2 = counter-screen for TRPC6 modulators: effect in parental HEK293 cells. hit rate 51% among 2,400. shares compounds with TRPC6 inh. membrane potential dye fluorescence. membrane potential signal change, % at 10 µM;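 active = membrane potential signal moves up or down beyond 5 SD from buffer-only wells, on both duplicate plates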
HEK293 MPD ctr 2-2 = second counter-screen for TRPC6 modulators: effect in parental HEK293 cells | shares compounds with TRPC6 inh | membrane potential dye fluorescence; after compound, maximal acetylcholine stimulation | inhibition, % at 10 µM | hit rate 14% among 2,400;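 active = membrane potential signal drops by more than 5 SD from the mean control signal, in both duplicate plates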;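 note: plate controls were acetylcholine ECmax control wells for no effect and buffer only wells for full effect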
TRPC4/MOR mod = tests whether TRPC6 modulators also affect mouse TRPC4; HEK293 TRPC4/mu-opioid, membrane potential fluorescence; shares compounds with TRPC6 inh; percent change from control (negative = decrease, positive = increase), % at 10 µM; hit rate 69% among 2,400;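 active = membrane potential signal moved up or down beyond 5 SD of buffer control wells, in both duplicate plates, actives on both sides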;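 note: plate controls were assay buffer wells for no effect and DAMGO maximal-effect wells for full effect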
TRPC4/MOR inh 2 = mouse TRPC4 off-target activity of TRPC6 modulators, second screen; shares compounds with TRPC6 inh; HEK293 TRPC4/mu-opioid, membrane potential dye fluorescence; stimulated with maximal-effect DAMGO; inhibition, % at 10 µM; hit rate 55% among 2,400; AID 488928;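 active = drop in membrane potential signal beyond 5 SD of the control wells in both duplicate plates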;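 note: TRPC4 counter screen for TRPC6 hits run under conditions tuned for TRPC6 not TRPC4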
TRPC6 inh conf = confirmation of mouse TRPC6 inhibitors; shares compounds with TRPC6 inh; HEK293-TRPC6, membrane potential dye, ACh-evoked depolarization; inhibition, % at 10 µM; hit rate 43% among 3,300; AID 488960;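 active = fluorescence ratio falls more than 5 SD below the full-stimulation control mean, in both duplicate runs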;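 note: integrated fluorescence ratio of peak minus minimum over baseline after agonist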
TRPC6 act conf = mouse TRPC6 activator confirmation; shares compounds with TRPC6 inh; hit rate 11% among 2,800; AID 488961; activation, % at 10 µM; HEK293-TRPC6 membrane potential dye fluorescence, FDSS;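 active = ratio signal rise beyond 5 SD above unstimulated control wells' mean, seen in both duplicate runs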;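 note: plate controls were buffer EC0 wells for no effect and acetylcholine ECmax response for full effect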
An asterisk follows results filed as active; i = inactive; . = not tested or not shown; + = active, no number. An excerpt weighted towards active compounds, which were near 2.3% of everything screened.

SMILES	TRPC4 inh	TRPC6 inh	TRPC4 potent	TRPC6 activator	TRPC4 act	HEK293 MPD ctr-2	HEK293 MPD ctr 2-2	TRPC4/MOR mod	TRPC4/MOR inh 2	TRPC6 inh conf	TRPC6 act conf	others
Cc1ccc(OCCCC(=O)Nc2nc3ccccc3[nH]2)cc1	i	-7.02*	i	i	i	i	i	i	i	i	i
CCCc1nnc(NC(=O)CCC(=O)N2CCN(Cc3ccc(F)cc3)CC2)s1	i	i	i	i	i	.	.	.	.	.	.
CN(CC(=O)NC1CCN(Cc2ccccc2)CC1)S(=O)(=O)c1ccc2c(c1)c(=O)n(C)c(=O)n2C	i	-6.05*	i	i	i	i	i	-11.0%*	i	i	i
CN(NS(=O)(=O)c1ccc(Br)cc1)c1nc(C(F)(F)F)nc2ccccc12	i	-5.89*	i	i	i	i	i	18.0%*	37.0%*	45.5%*	.
O=C(COc1ccccc1Cl)Nc1ccc(N2CCN(C(=O)c3ccccc3)CC2)cc1	i	i	i	i	i	.	.	.	.	.	.
CC(C)CC1NC(C(=O)O)Cc2c1[nH]c1ccccc21 (stereo not drawn)	i	i	i	i	i	.	.	.	.	.	.
CC(C)c1ccc(N=C2N=C(N)c3ccccc32)cc1	i	-6.08*	i	i	i	i	i	-29.0%*	77.0%*	73.0%*	i
COc1ccc(-n2c(SCCNCCO)nc3sc4c(c3c2=O)CCCC4)cc1	i	-5.15*	i	i	i	-142.0%*	i	-34.5%*	74.0%*	51.5%*	i
Cn1c(=O)c(/C=C/c2ccccc2)nc2ccccc21	i	i	i	i	i	.	.	.	.	.	.
CCSc1nnc(-c2cc(Br)ccc2NC(C)=O)c(=O)[nH]1	i	i	i	i	i	.	.	.	.	.	.
CN(C(=O)C1CCC(=O)N(C2CC2)C1)C1CCCCC1 (stereo not drawn)	i	i	i	i	i	.	.	.	.	.	.
Cc1cc(N2CCC(N(C)C3CCCC3)CC2)nc2cc(O)ccc12	i	-6.73*	i	i	i	-281.5%*	i	-54.0%*	47.0%*	43.0%*	i
CCOC(=O)c1sc2ncnc(N3CCN(C)CC3)c2c1C	i	-5.51*	i	i	i	-118.0%*	i	-19.5%*	34.0%*	i	i
CCC(=O)N1CCN(CCN=CC2=C(O)CC(C)(C)CC2=O)CC1	i	i	i	i	i	.	.	.	.	.	.
CC(C)C(O)(C#CCN1CCCCC1)c1ccccc1 (stereo not drawn)	i	-6.64*	i	i	i	.	.	.	.	70.9%*	.	TRPC4 sel inh 2=i;TRPC4 spec=4.9%*;HEK293 MPD ctr 2-1=-61.0%*;HEK293 MPD ctr-1=7.8%*
C=CCNC(=O)N1CCc2[nH]c3ccc(F)cc3c2C1	i	-6.17*	i	i	i	240.0%*	i	18.5%*	i	82.5%*	.
Oc1c(C2=NCCNC(C(F)(F)F)=C2)ccc2ccccc12	i	-5.03*	i	i	i	-96.0%*	i	-21.5%*	47.0%*	i	i
CCCCN(CCCC)CCNC(=O)CN1C(=O)CSc2ccc(S(=O)(=O)N3CCOCC3)cc21	i	i	i	i	i	.	.	.	.	.	.
CCCCCc1nc2sc3c(c2c(=O)n1NC(=O)c1ccc([N+](=O)[O-])cc1)CC(C)(C)OC3	i	-5.66*	i	i	i	i	i	i	63.5%*	56.5%*	i
Cc1ccc2nc(C)cc(N3CCOCC3)c2c1	i	-10.8*	i	i	i	-300.5%*	96.5%*	-45.0%*	69.0%*	75.0%*	i
N#Cc1ccc2[nH]c(CO)c(-c3ccccc3)c2c1	i	-5.36*	i	i	i	-83.5%*	i	-27.0%*	45.0%*	i	i
COc1cc(OC)c2ccc(=O)oc2c1C(CCN1CCCC(C)C1)c1ccc(N(C)C)cc1 (stereo not drawn)	i	-5.72*	i	i	i	-112.5%*	i	-26.0%*	70.0%*	49.0%*	i
COc1cccc(NC(=O)N2CCCC2C(=O)NCc2ccccc2)c1 (stereo not drawn)	i	i	i	i	i	.	.	.	.	.	.
COc1ccc(C2C(C(N)=O)=C(C)Nc3nc(CCCO)nn32)cc1 (stereo not drawn)	i	i	i	i	i	.	.	.	.	.	.
COc1ccc2nc(SCC(N)=O)[nH]c2c1	i	i	i	i	i	.	.	.	.	.	.
Fc1ccc(-c2cn(-c3ccccc3)c3[n+]2CCS3)cc1	i	i	i	i	i	.	.	.	.	.	.
CCOC(=O)C1=C(C)NC(C)=C(C(=O)OCC)C1c1cccs1	i	i	i	i	i	.	.	.	.	.	.

Screening results from PubChem BioAssay.
